The values that follow come from ChEMBL document CHEMBL3865824, “New (E)-1-alkyl-1H-benzo[d]imidazol-2-yl)methylene)indolin-2-ones: Synthesis, in vitro cytotoxicity evaluation and apoptosis inducing studies” (Eur J Med Chem, 2016).

Structures are written as SMILES.

The subject of this experiment is MDA-MB-231. In words: Induction of apoptosis in human MDA-MB-231 cells assessed as increase in cleaved PARP expression after 24 hrs by Western blot analysis. It is filed as functional, cell-based. The method, boiled down: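 MDA-MB-231 treated at 1, 2 or 4 µM for 24 h. Whole-cell extracts prepared in RIPA buffer. Blots probed with rabbit anti-caspase-3, anti-Bcl2 and anti-β-actin (1:1000) and anti-Bax (1:500), then HRP secondaries and ECL detection. Membranes stripped and reprobed. Bands quantified by densitometry as fold change versus control. Mean ± SEM, n=3.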
(In western blotting, separated proteins are transferred to a membrane and probed.)

With `CC(C)n1c(/C=C2/C(=O)Nc3ccc(Br)cc32)nc2ccccc21`, the Activity result is “Dose-dependent effect”.
